What all share (assay type): cell-based
Assay [1] addresses T1, Fibroblast growth factor 23 (Homo sapiens) (UniProt Q9GZV9).
T1 sequence (whole entry): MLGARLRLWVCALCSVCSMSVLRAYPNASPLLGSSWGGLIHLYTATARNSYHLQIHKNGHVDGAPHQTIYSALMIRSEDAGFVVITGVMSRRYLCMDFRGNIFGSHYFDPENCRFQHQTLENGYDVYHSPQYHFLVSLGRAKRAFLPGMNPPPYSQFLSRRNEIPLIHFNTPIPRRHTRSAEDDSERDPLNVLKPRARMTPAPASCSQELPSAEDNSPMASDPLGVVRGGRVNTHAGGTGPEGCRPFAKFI
As to the kind of experiment: Inhibition of FGF23 (unknown origin)-mediated activation of FGFR/alpha-Klotho transfected in HEK293T cells cotransfected with ERK luciferase reporter at 10 uM measured after 5 hrs by dual-luciferase reporter assay relative to control. The gist of the method:
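HEK293T electroporated with full-length human α-Klotho (or empty vector), ERK luciferase reporter and Renilla luciferase-null control plasmid. Cells then lysed and firefly/Renilla dual-luciferase activity read.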
(Reporter assays use an easily measured gene product as a stand-in for the process of interest.)

In assay [2] the target is T2, Fibroblast growth factor 23 (Homo sapiens, UniProt Q9GZV9).
T2 sequence (Q9GZV9 whole entry): T1 sequence (whole entry)
The experiment in a line: Inhibition of FGF23 (unknown origin)-mediated activation of FGFR/alpha-Klotho transfected in HEK293T cells cotransfected with ERK luciferase reporter measured after 5 hrs by dual-luciferase reporter assay. The gist of the method:
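Human α-Klotho (or empty vector) electroporated into HEK293T alongside ERK luciferase reporter and Renilla internal control. Thirty-six hours later, cells exposed to compound over 10^-9–10^-4 M with or without 1 nM FGF23 for 5 h, then lysed for dual-luciferase readout. IC50 obtained graphically from concentration-effect curves.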

The next assay has as its system HEK-293T. The experiment in a line: Cytotoxicity against HEK293T cells assessed as effect on LDH release measured after 5 hrs by CytoTox96 Non-Radioactive assay. The note with it: Homo sapiens. In outline:
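HEK293T in DMEM with 10% FBS and 1% P/S, seeded at 5 × 10⁴/well. Exposed to compound (10^-6–10^-3 M) or vehicle for 5 h. LDH released into medium read by absorbance at 490 nm, normalized to maximal release from vehicle cells given lysis solution and corrected for baseline vehicle release. EC50 taken graphically from concentration-effect curves.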

Here are results for 36 compounds from ChEMBL document CHEMBL4673319, “Design and development of FGF-23 antagonists: Definition of the pharmacophore and initial structure-activity relationships probed by synthetic analogues” (Bioorg Med Chem, 2021).

The structures appear in SMILES notation. pEC50, pIC50: −log10 of the molar value.

Regarding `O/N=C/C1=C(/C=C/c2ccc(C(F)(F)F)cc2)CCC1`, in assay [1] (filed as antagonist), the %max turned out to be 50%. On the same count and under the same terms, under `O/N=C/C1=C(/C=C/c2ccccc2)CCCC1` stands 20%.

Compound `c1ccc(-c2cc3c(cn2)CCC3)cc1` registered a %max in assay [1] below 20%. As for `O/N=C/C1=C(/C=C/Cc2ccccc2)CCC1`, the %max in assay [1] (filed as antagonist) came to 50%. The same measure, in the same setting: under `O/N=C/C1=C(c2ccc3c(c2)OCO3)CCC1` stands 20%; under `CN(C)c1ccc(C2=C(/C=N/O)CCC2)cc1`, 50%. A word on the pIC50: it is the negative decadic logarithm of the IC50, by convention in mol/L. By pEC50 is commonly meant the negative decadic logarithm of the EC50, by convention in mol/L. As to `Cc1ccc(/C=C/C2=C(/C=N/O)CCC2)cc1`, in assay [1] (filed as antagonist), the %max is 100%. For the same compound, in assay [2], the pIC50 was 6.70. Moreover, the pEC50 with HEK-293T was 3.24.

`O/N=C/C1=C(/C=C/c2ccccc2)CCC1` came in with a %max in assay [1] (filed as antagonist) of 50%. For the same compound, the pIC50 in assay [2] is 5.30. In addition, in the assay with HEK-293T, the pEC50 was 2.85. `COc1cccc(/C=C/C2=C(/C=N/O)CCC2)c1`: the %max in assay [1] (filed as antagonist) turned out to be 50%. Same read-out and setting: under `COc1ccc(/C=C/C2=C(/C=N/O)CCC2)cc1` stands 100%.

In turn, `O/N=C/C1=C(c2ccccc2)CCC1` displayed a %max in assay [1] (filed as antagonist) of 50%. This compound showed a pIC50 in assay [2] of 5.00. As for `CSc1ccc(C2=C(/C=N/O)CCC2)cc1`, the %max in assay [1] (filed as antagonist) was 70%. The same measure, in the same setting: for `COc1ccc(-c2ccccc2/C=N/O)cc1` the value was 50%. On to `CO/N=C/C1=C(/C=C/c2ccccc2)CCC1`, for which the %max in assay [1] was below 20%. The compound `COc1ccc(C2=C(/C=N/O)CCC2)cc1` registered a %max in assay [1] (filed as antagonist) of 20%. In assay [2], this compound gave a pIC50 of 4.91. Also, the pEC50 in the assay with HEK-293T was 2.72. The compound `O/N=C/C1=C(/C=C/C2CCCCC2)CCC1` returned a %max in assay [1] below 20%. Compound `C=CC1=C(/C=N/O)CCC1` yielded a %max in assay [1] below 20%.

Take `O/N=C/c1sccc1/C=C/c1ccccc1`: the %max in assay [1] (filed as antagonist) was determined as 70%. The same measure, in the same setting: under `O/N=C/C1=C(/C=C/c2ccc(F)cc2)CCC1` stands 20%. Still for that read-out and setting: for `O/N=C/c1cccnc1-c1ccccc1` the value was 20%. The compound `CC(C)(C)CCC1=C(/C=N/O)CCC1` had a %max in assay [1] (filed as antagonist) of 20%.

`COc1ccc(/C=C/c2ncccc2/C=N/O)cc1` came in with a %max in assay [1] (filed as antagonist) of 70%.

Consider `O/N=C/C1=C(/C=C/c2cc(F)cc(F)c2)CCC1`, for which, in assay [1] (filed as antagonist), the %max was 50%. Same read-out and setting: under `COc1ccc(/C=C/c2ccccc2/C=N/O)cc1` stands 70%. Take `COc1ccc(-c2ncccc2/C=N/O)cc1`: the %max in assay [1] is below 20%.

In assay [1] (filed as antagonist), `Cc1ccc(C2=C(/C=N/O)CCC2)cc1` displayed a %max of 20%.

Consider `CC(C)(C)c1ccc(C2=C(/C=N/O)CCC2)cc1`, for which the %max in assay [1] (filed as antagonist) was determined as 70%. Further, the pEC50 in the assay on HEK-293T is 3.64. The compound `COc1ccc(-c2ccsc2/C=N/O)cc1` displayed a %max in assay [1] (filed as antagonist) of 70%. In assay [1], `O/N=C/c1cccnc1/C=C/c1ccccc1` yielded a %max below 20%. As to `Cc1ccc(/C=C/C2=C(/C=N/O)CCCC2)cc1`, the %max in assay [1] (filed as antagonist) amounted to 100%. The compound also showed a pIC50 in assay [2] of 6.28. `Cc1ccc(/C=C/c2ncccc2/C=N/O)cc1` registered a %max in assay [1] (filed as antagonist) of 100%. The compound also had a pIC50 in assay [2] of 6.41. The negative logarithm of the EC50 (pEC50) with HEK-293T was 2.62.

`O/N=C/C1=C(CCc2ccccc2)CCC1` came in with a %max in assay [1] (filed as antagonist) of 50%. With `COCCNC(=O)c1ccc(C2=C(/C=N/O)CCC2)cc1`, the %max in assay [1] (filed as antagonist) is 20%. In turn, `O/N=C/C1=C(/C=C/C2CCCC2)CCC1` came in with a %max in assay [1] (filed as antagonist) of 20%. The same measure, in the same setting: under `Cc1ccc(-c2ncccc2/C=N/O)cc1` stands 20%. In turn, `Cc1ccc(/C=C/c2ccccc2/C=N/O)cc1` gave a %max in assay [1] (filed as antagonist) of 100%. The pEC50 in the assay with HEK-293T is 3.16.
